12 compounds from ChEMBL document CHEMBL1177774, “2-Aryl-4,5,6,7-tetrahydro-1,3-benzothiazol-7-ols as a class of antitumor agents selectively active in securin(-/-) cells” (Bioorg Med Chem Lett, 2010) can be followed below.

Assay type in all cases: functional, cell-based
One assay has as its system MCF-10A. Nature of the assay: Cytotoxicity against human MCF10A cells after 2 days by sulforhodamine B assay. Conditions: 48 h. A digest of the protocol: (§1)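 Cells kept in RPMI 1640 with 10% fetal bovine serum and 50 µg/ml gentamicin, 37 °C, humidified, 5% CO2. Plated in 96-well plates; compound dilutions added next day (final 2 nM to 200 µM), then 2 days culture before survival read-out. 10 concentrations, in triplicate (some in duplicate); repeat values agreed on average within 40%.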

The test system of a further assay is MDA-MB-361. Nature of the assay: Cytotoxicity against human MDA-MB-361 cells after 2 days by sulforhodamine B assay. The note with it: MDA-MB-361, 48 h. Summed up: as §1
Another assay concerns MCF7. Nature of the assay: Cytotoxicity against human MCF7 cells after 2 days by sulforhodamine B assay. The note with it: MCF7, 48 h. Summed up: as §1
For orientation: Sulforhodamine B stains cellular protein and so reports cell mass.

Assay [1] deals with HCT-116. Nature of the assay: Cytotoxicity against human HCT116 cells after 2 days by sulforhodamine B assay. The note with it: HCT-116, 48 h. A digest of the protocol: as §1
Assay [2] has as its system HCT-116. Nature of the assay: Cytotoxicity against human HCT116-D8 securin -/- cells after 2 days by sulforhodamine B assay. Conditions: HCT-116, 48 h. Summed up:
as §1

Assay [3] in a line: Cytotoxicity against human HCT116-F3 securin -/- cells after 2 days by sulforhodamine B assay. Conditions: 48 h. Summed up:
as §1

Where only a bound is given, the exact number is not on record here.

In the case of `OC1CNCc2nc(-c3ccc(N4CCCC4)cc3)sc21` (stereo unspecified), the IC50 (commonly the concentration needed to halve the response being measured) in the assay with MCF-10A is 27800 nM; in the assay with MDA-MB-361 it was 140 nM; in the assay on MCF7 it was 1530 nM; with HCT-116 [1] it was 25000 nM; in the assay on HCT-116 [2], 730 nM; in assay [3] it was 1070 nM.
Regarding `CN(C)c1ccc(-c2nc3c(s2)C(O)CNC3)c(CO)c1` (stereo unspecified), the IC50 in the assay on MCF-10A is 70000 nM; in the assay on MDA-MB-361, 22 nM; in the assay with MCF7, 31 nM; in the assay on HCT-116 [1], more than 100000 nM; with HCT-116 [2], 100 nM; in assay [3] it was 100 nM.
Turning to `CN(C)c1ccc(-c2nc3c(s2)C(O)CCC3)cc1` (stereo unspecified), the IC50 in the assay with MCF-10A was more than 150000 nM; with MDA-MB-361, 830 nM; with MCF7 it was 1170 nM; with HCT-116 [1] it was more than 150000 nM; with HCT-116 [2] it was 1500 nM; in assay [3], 3000 nM.
In the case of `CN(C)c1ccc(-c2nc3c(s2)[C@H](O)CCC3)cc1`, the IC50 in the assay with MCF-10A is more than 100000 nM; in the assay on MDA-MB-361 it was 200 nM; in the assay with MCF7, 1450 nM; with HCT-116 [1], 114000 nM; with HCT-116 [2], 850 nM; in assay [3] it was 1430 nM.
With `CN(C)c1ccc(-c2nc3c(s2)[C@@H](O)CCC3)cc1`, the IC50 in the assay with MCF-10A was more than 100000 nM; with MCF7, 3300 nM; in the assay on HCT-116 [1], more than 100000 nM; with HCT-116 [2], 20000 nM; in assay [3], 46000 nM.
As to `Cc1cc(N(C)C)ccc1-c1nc2c(s1)[C@H](O)CCC2`, the IC50 in the assay with MCF-10A was more than 100000 nM; in the assay with MDA-MB-361 it was 83 nM; with MCF7 it was 730 nM; with HCT-116 [1], more than 100000 nM; in the assay on HCT-116 [2], 270 nM; in assay [3], 230 nM.
Regarding `OCc1cc(N2CCCC2)ccc1-c1nc2c(s1)C(O)CNC2` (stereo unspecified), the IC50 with MCF-10A is more than 100000 nM; in the assay on MDA-MB-361, 20 nM; in the assay with MCF7, 13 nM; in the assay on HCT-116 [1], more than 100000 nM; with HCT-116 [2], 70 nM; in assay [3] it was 60 nM.
Take `OC1CCCc2nc(-c3ccc(N4CCCC4)cc3)sc21` (stereo unspecified): the IC50 with MCF-10A was more than 100000 nM; in the assay with MDA-MB-361, 200 nM; in the assay with MCF7, 8700 nM; in the assay on HCT-116 [1], more than 100000 nM; with HCT-116 [2], 1530 nM; in assay [3], 2800 nM.
Regarding `CN(C)c1ccc(-c2nc3c(s2)C(O)CCC3)c(CO)c1` (stereo unspecified), the IC50 in the assay with MCF-10A was more than 100000 nM; with MDA-MB-361, 420 nM; in the assay with MCF7, 360 nM; in the assay on HCT-116 [1], 78000 nM; in the assay on HCT-116 [2] it was 60 nM; in assay [3] it was 60 nM.
Regarding `OCc1cc(N2CCCC2)ccc1-c1nc2c(s1)C(O)CCC2` (stereo unspecified), the IC50 worked out at 17000 nM with MCF-10A; 32 nM in the assay with MDA-MB-361; 56 nM in the assay with MCF7; 21000 nM with HCT-116 [1]; 42 nM with HCT-116 [2]; 44 nM in assay [3].
On to `CN(C)c1ccc(-c2nc3c(s2)C(O)CNC3)cc1` (stereo unspecified), for which the IC50 was 70200 nM in the assay on MCF-10A; 170 nM in the assay on MDA-MB-361; 1600 nM in the assay with MCF7; 121000 nM in the assay on HCT-116 [1]; 1330 nM with HCT-116 [2]; 1630 nM in assay [3].
`Cc1cc(N(C)C)ccc1-c1nc2c(s1)[C@@H](O)CCC2`: the IC50 in the assay on MCF-10A was more than 100000 nM; with MDA-MB-361, 160 nM; with MCF7, 2150 nM; in the assay on HCT-116 [1], 127000 nM; in the assay with HCT-116 [2], 560 nM; in assay [3] it was 1160 nM.
